From ChEMBL document CHEMBL4043182, “On the synthesis of quinone-based BODIPY hybrids: New insights on antitumor activity and mechanism of action in cancer cells” (Bioorg Med Chem Lett, 2017)
Values belong to the molecule of their own block, whether it stands above or below them.

Tests used:
[1] = system: PC-3; assay: Antiproliferative activity against human PC3 cells after 72 hrs by MTT assay; type: functional, cell-based; conditions: PC-3, 72 h
How it was run: (§1)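 MTT reduction: cancer lines plated at 0.7×10^5 to 0.3×10^6 cells/well, V79 and L929 fibroblasts at 0.5×10^5 cells/well. Compounds in DMSO (0.1%) were given for 24 h at 0.04–40.92 µM or 72 h at 0.04–8.19 µM. Fresh medium with 0.5 mg/mL MTT was added for 3 h, then formazan was dissolved in DMSO and read at 595 nm as % of control. IC50 came from nonlinear regression with 95% CI. Doxorubicin (0.001–1.06 µM) was the positive control. Triplicate, ≥3 repeats.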

[2] = system: SF-295; assay: Antiproliferative activity against human SF295 cells after 72 hrs by MTT assay; type: functional, cell-based; conditions: SF-295, 72 h; how it was run: as §1
[3] = system: MDA-MB-435; assay: Antiproliferative activity against human MDA-MB-435 cells after 72 hrs by MTT assay; type: functional, cell-based; conditions: MDA-MB-435, 72 h; how it was run: as §1
[4] = system: SW-620; assay: Antiproliferative activity against human SW620 cells after 72 hrs by MTT assay; type: functional, cell-based; conditions: SW-620, 72 h; how it was run: as §1
[5] = system: HCT-116; assay: Antiproliferative activity against human HCT116 cells after 72 hrs by MTT assay; type: functional, cell-based; conditions: HCT-116, 72 h; how it was run: as §1
[6] = system: L929; assay: Antiproliferative activity against mouse L929 cells after 72 hrs by MTT assay; type: cell-based; conditions: L929, 72 h; how it was run: as §1
[7] = system: V79; assay: Antiproliferative activity against chinese hamster V79 cells after 72 hrs by MTT assay; type: cell-based; conditions: Cricetulus griseus, V79, 72 h; how it was run: as §1
[8] = Drug uptake in lysosomes of human PC3 cells at 5 uM after 10 mins by LysoTracker Red dye-based confocal microscopic analysis; type: ADME, cell-based; conditions: pc-3, 10 min
How it was run: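 PC3 cells were grown in DMEM with 10% FBS, antibiotics and 2 mM L-glutamine at 37 °C, 5% CO2. Cells were incubated with compound (5 µM) plus LysoTracker Red or MitoTracker Red for 10 min at 37 °C. Live cells were imaged in phenol red-free DMEM by confocal microscopy with a 40X oil objective, exciting at 488 nm (compound) and 543 nm (tracker dyes).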

[9] = system: HL-60; assay: Antiproliferative activity against human HL60 cells after 24 to 72 hrs by MTT assay; type: functional, cell-based; how it was run: as §1
[10] = system: Jurkat; assay: Antiproliferative activity against human Jurkat cells after 24 to 72 hrs by MTT assay; type: functional, cell-based; how it was run: as §1
[11] = system: L929; assay: Antiproliferative activity against mouse L929 cells at 0.04 to 40.92 uM after 24 to 72 hrs by MTT assay; type: cell-based; conditions: l929, 40.92 µM; how it was run: as §1
[12] = system: V79; assay: Antiproliferative activity against chinese hamster V79 cells at 0.04 to 40.92 uM after 24 to 72 hrs by MTT assay; type: cell-based, Cricetulus griseus; conditions: v79, 40.92 µM; how it was run: as §1
[13] = Selectivity index, ratio of IC50 for mouse L929 cells to IC50 for human HL60 cells; type: functional
How it was run: (§2)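 Selectivity index is the ratio of the IC50 in a non-cancer murine line (V79 or L929) to the IC50 in the cancer line. […] MTT was 0.5 mg/mL for 3 h, formazan dissolved in DMSO and read at 595 nm as % of control. IC50s were derived by nonlinear regression; triplicate, at least three repeats.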

[14] = Selectivity index, ratio of IC50 for chinese hamster V79 cells to IC50 for human HL60 cells; type: functional; how it was run: as §2
[15] = Selectivity index, ratio of IC50 for mouse L929 cells to IC50 for human Jurkat cells; type: functional; how it was run: as §2
[16] = Selectivity index, ratio of IC50 for chinese hamster V79 cells to IC50 for human Jurkat cells; type: functional; how it was run: as §2
[17] = system: HL-60; assay: Induction of oxidative stress in human HL60 cells assessed as total intracellular thiol levels at 5 uM after 24 hrs by spectrophotometric analysis (reference value: 3.61 +/- 0.22 microg/mg); type: functional
[18] = system: HL-60; assay: Induction of oxidative stress in human HL60 cells assessed as total intracellular thiol levels at 5 uM treated 24 hrs post NAC addition measured after 24 hrs by spectrophotometric analysis (reference value: 3.61 +/- 0.22 microg/mg); type: functional
How it was run: (§3)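 Cells were pretreated 24 h with 5 mM NAC, then exposed 24 h to test compound at 5 µM. Controls received 0.1% DMSO. Extracts were prepared by sonication and HClO4 precipitation, then neutralized with KOH. Total glutathione was read by DTNB/glutathione reductase/NADPH rate at 412 nm. GSSG was measured after 4-vinylpyridine (0.1%, 1 h, RT) and GSH derived by difference. Values are normalized to protein, triplicates, three independent runs.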

[19] = system: HL-60; assay: Induction of oxidative stress in human HL60 cells assessed as total GSH levels at 5 uM after 24 hrs by spectrophotometric analysis (reference value: 3.01 +/- 0.11 microg/mg); type: functional
[20] = system: HL-60; assay: Induction of oxidative stress in human HL60 cells assessed as total GSH levels at 5 uM treated 24 hrs post NAC addition measured after 24 hrs by spectrophotometric analysis (reference value: 3.01 +/- 0.11 microg/mg); type: functional; how it was run: as §3
[21] = system: HL-60; assay: Induction of oxidative stress in human HL60 cells assessed as total GSSG levels at 5 uM after 24 hrs by spectrophotometric analysis (reference value: 0.66 +/- 0.17 microg/mg); type: functional
[22] = system: HL-60; assay: Induction of oxidative stress in human HL60 cells assessed as total GSSG levels at 5 uM treated 24 hrs post NAC addition measured after 24 hrs by spectrophotometric analysis (reference value: 0.66 +/- 0.17 microg/mg); type: functional; how it was run: as §3
[23] = system: HL-60; assay: Induction of oxidative stress in human HL60 cells assessed as GSH to GSSG ratio at 5 uM after 24 hrs by spectrophotometric analysis (reference value: 4.53 +/- 0.55 microg/mg); type: functional
[24] = system: HL-60; assay: Induction of oxidative stress in human HL60 cells assessed as GSH to GSSG ratio at 5 uM treated 24 hrs post NAC addition measured after 24 hrs by spectrophotometric analysis (reference value: 4.53 +/- 0.55 microg/mg); type: functional; how it was run: as §3
[25] = system: Jurkat; assay: Induction of oxidative stress in human Jurkat cells assessed as total intracellular thiol levels at 5 uM after 24 hrs by spectrophotometric analysis (reference value: 3.87 +/- 0.55 microg/mg); type: functional
[26] = system: Jurkat; assay: Induction of oxidative stress in human Jurkat cells assessed as total intracellular thiol levels at 5 uM treated 24 hrs post NAC addition measured after 24 hrs by spectrophotometric analysis (reference value: 3.87 +/- 0.55 microg/mg); type: functional; how it was run: as §3
[27] = system: Jurkat; assay: Induction of oxidative stress in human Jurkat cells assessed as total GSH levels at 5 uM after 24 hrs by spectrophotometric analysis (reference value: 3.02 +/- 0.21 microg/mg); type: functional
[28] = system: Jurkat; assay: Induction of oxidative stress in human Jurkat cells assessed as total GSH levels at 5 uM treated 24 hrs post NAC addition measured after 24 hrs by spectrophotometric analysis (reference value: 3.02 +/- 0.21 microg/mg); type: functional; how it was run: as §3
[29] = system: Jurkat; assay: Induction of oxidative stress in human Jurkat cells assessed as total GSSG levels at 5 uM after 24 hrs by spectrophotometric analysis (reference value: 0.78 +/- 0.33 microg/mg); type: functional
[30] = system: Jurkat; assay: Induction of oxidative stress in human Jurkat cells assessed as total GSSG levels at 5 uM treated 24 hrs post NAC addition measured after 24 hrs by spectrophotometric analysis (reference value: 0.78 +/- 0.33 microg/mg); type: functional; how it was run: as §3
[31] = system: Jurkat; assay: Induction of oxidative stress in human Jurkat cells assessed as GSH to GSSG ratio at 5 uM after 24 hrs by spectrophotometric analysis (reference value: 3.81 +/- 0.22 microg/mg); type: functional
[32] = system: Jurkat; assay: Induction of oxidative stress in human Jurkat cells assessed as GSH to GSSG ratio at 5 uM treated 24 hrs post NAC addition measured after 24 hrs by spectrophotometric analysis (reference value: 3.81 +/- 0.22 microg/mg); type: functional; how it was run: as §3
[33] = system: PC-3; assay: Cytotoxicity against human PC3 cells after 24 hrs in presence of GSH-OEt by MTT assay; type: functional, cell-based; conditions: PC-3, 24 h
How it was run: (§4)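 24 h MTT exposure (0.04–40.92 µM in 0.1% DMSO), with or without co-treatment with GSH ethyl ester (15 mM) to gauge the ROS contribution. MTT was 0.5 mg/mL for 3 h, with formazan dissolved in DMSO and absorbance at 595 nm expressed as % of control. Triplicate, repeated at least three times.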

[34] = system: SF-295; assay: Cytotoxicity against human SF295 cells after 24 hrs in presence of GSH-OEt by MTT assay; type: functional, cell-based; conditions: SF-295, 24 h; how it was run: as §4
[35] = system: HCT-116; assay: Cytotoxicity against human HCT116 cells after 24 hrs in presence of GSH-OEt by MTT assay; type: functional, cell-based; conditions: HCT-116, 24 h; how it was run: as §4
[36] = system: L929; assay: Cytotoxicity against mouse L929 cells after 24 hrs in presence of GSH-OEt by MTT assay; type: cell-based; conditions: L929, 24 h; how it was run: as §4
[37] = system: PC-3; assay: Cytotoxicity against human PC3 cells after 24 hrs in absence of GSH-OEt by MTT assay; type: functional, cell-based; conditions: PC-3, 24 h; how it was run: as §4
[38] = system: SF-295; assay: Cytotoxicity against human SF295 cells after 24 hrs in absence of GSH-OEt by MTT assay; type: functional, cell-based; conditions: SF-295, 24 h; how it was run: as §4
[39] = system: HCT-116; assay: Cytotoxicity against human HCT116 cells after 24 hrs in absence of GSH-OEt by MTT assay; type: functional, cell-based; conditions: HCT-116, 24 h; how it was run: as §4
[40] = system: L929; assay: Cytotoxicity against mouse L929 cells after 24 hrs in absence of GSH-OEt by MTT assay; type: cell-based; conditions: L929, 24 h; how it was run: as §4

IC50 [1]: 2.39 µM
IC50 [3]: > 7.72 µM
IC50 [4]: > 7.72 µM
IC50 [5]: 2.85 µM
Drug uptake [8]: Metabolite_Detected
IC50 [9]: 0.92 µM
IC50 [10]: 0.94 µM
SMILES: CC1=CC(C)=[N+]2C1=C(c1ccc(OCc3cn(C4C5=C(OC4(C)C)c4ccccc4C(=O)C5=O)nn3)cc1)c1c(C)cc(C)n1[B-]2(F)F (configuration not stated)
IC50 [2]: > 7.72 µM
IC50 [6]: > 7.72 µM
IC50 [7]: > 7.72 µM
Activity [11]: Non-Toxic
Activity [12]: Non-Toxic
Ratio IC50 [13]: >8.5
Ratio IC50 [14]: >8.5
Ratio IC50 [15]: >8.5
Ratio IC50 [16]: >8.5
Activity [17]: 3.01 µg/mg
Activity [18]: 2.83 µg/mg
Activity [19]: 0.72 µg/mg
Activity [20]: 1.19 µg/mg
Activity [21]: 2.18 µg/mg
Activity [22]: 1.47 µg/mg
Activity [23]: 0.31 µg/mg
Activity [24]: 0.76 µg/mg
Activity [25]: 3.28 µg/mg
Activity [26]: 3.11 µg/mg
Activity [27]: 0.6 µg/mg
Activity [28]: 1.58 µg/mg
Activity [29]: 2.57 µg/mg
Activity [30]: 1.44 µg/mg
Activity [31]: 0.21 µg/mg
Activity [32]: 1.08 µg/mg

IC50 [1]: > 8.19 µM
IC50 [3]: > 8.19 µM
IC50 [4]: > 8.19 µM
IC50 [5]: > 8.19 µM
SMILES: O=C1C2=C(OC(Cn3cc(CNc4ccc5n4[B-](F)(F)[N+]4=C(Cl)C=CC4=C5c4ccccc4)nn3)C2)C(=O)c2ccccc21 (configuration not stated)
IC50 [2]: > 8.19 µM
IC50 [6]: > 8.19 µM
IC50 [7]: > 8.19 µM
IC50 [33]: > 40 µM
IC50 [34]: > 40 µM
IC50 [35]: > 40 µM
IC50 [36]: > 40 µM
IC50 [37]: > 40 µM
IC50 [38]: > 40 µM
IC50 [39]: > 40 µM
IC50 [40]: > 40 µM
